According to PubChem BioAssay AID652011 (Sanford-Burnham Center for Chemical Genomics, 2013):
Where “and” joins values, the source holds several entries; their conditions need not be identical. Identical values can stand only once.

Target: Endothelial PAS domain-containing protein 1 (Homo sapiens) (UniProt Q99814)
Assay: HIF-1a and HIF-2a reporter inhibitors, SAR follow-up, cell-based, luminescence, MIAPaCa-2, 786-0, panel (AID 652011)
Settings: MIAPaCa-2/PANC HIF reporter, luciferase luminescence, desferoxamine, overnight, HIF2a PANC, run 1; at 99 µM (top of the series)
Method in brief: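 Also added: desferoxamine added before compound. Dosing: compounds from 10 mM and 0.3125 mM stocks, 1% DMSO final. Timing: overnight seeding and compound exposure, 37 °C, 5% CO2, 10-min detection. Detection: luciferase luminescence with One-Glo reagent.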

Chain of Endothelial PAS domain-containing protein 1 (Homo sapiens) (Q99814 whole entry, looked up, the tested form may be a part): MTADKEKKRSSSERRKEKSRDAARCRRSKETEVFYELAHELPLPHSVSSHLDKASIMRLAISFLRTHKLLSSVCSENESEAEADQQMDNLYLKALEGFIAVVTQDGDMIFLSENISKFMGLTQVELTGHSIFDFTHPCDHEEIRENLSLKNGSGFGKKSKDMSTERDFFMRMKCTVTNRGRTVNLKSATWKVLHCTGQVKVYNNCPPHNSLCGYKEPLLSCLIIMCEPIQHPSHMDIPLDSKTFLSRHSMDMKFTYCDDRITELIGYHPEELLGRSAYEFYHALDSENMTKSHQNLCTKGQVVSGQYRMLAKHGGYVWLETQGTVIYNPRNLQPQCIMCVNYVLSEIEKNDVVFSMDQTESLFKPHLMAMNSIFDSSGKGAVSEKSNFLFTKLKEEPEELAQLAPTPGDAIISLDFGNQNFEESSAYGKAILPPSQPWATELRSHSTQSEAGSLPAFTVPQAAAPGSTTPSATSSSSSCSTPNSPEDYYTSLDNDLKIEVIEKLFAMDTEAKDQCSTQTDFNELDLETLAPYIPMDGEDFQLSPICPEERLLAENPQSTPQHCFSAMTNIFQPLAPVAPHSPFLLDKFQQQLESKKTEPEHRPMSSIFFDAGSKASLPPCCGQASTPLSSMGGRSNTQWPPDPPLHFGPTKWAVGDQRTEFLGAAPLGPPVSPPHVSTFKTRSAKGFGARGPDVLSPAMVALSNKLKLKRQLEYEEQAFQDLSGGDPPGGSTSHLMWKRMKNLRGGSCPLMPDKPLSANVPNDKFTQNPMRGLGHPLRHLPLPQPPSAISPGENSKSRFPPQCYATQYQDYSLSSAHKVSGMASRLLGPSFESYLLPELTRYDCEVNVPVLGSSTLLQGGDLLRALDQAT

| Compound | inhibition |
| --- | --- |
| CCNC(=O)CCc1nc(-c2ccc(C(C)C)cc2)no1 | -50.6% |
| CCNC(=O)CCc1nc(-c2c(Cl)cccc2Cl)no1 | 53.6% |
| CC(C)(C)c1ccc(-c2noc(CCC(=O)NC3CCCCC3)n2)cc1 | 93.4% |
| CCCCc1ccc(-c2noc(CCC(=O)NCC)n2)cc1 | -29.8% |
| CCCCc1ccc(-c2noc(CCC(=O)NC(C)(C)C)n2)cc1 | 62.8% |
| CCNC(=O)CCc1nc(-c2ccccc2)no1 | 21.2% |
| COC(=O)CCc1nc(-c2ccc(C(C)(C)C)cc2)no1 | 123% |
| CC(C)(C)c1ccc(-c2noc(CCC(=O)Nc3cccnc3)n2)cc1 | 118% |
| CC(C)(C)c1ccc(-c2noc(CCC(=O)Nc3ccccc3)n2)cc1 | 116% |
| CC(C)c1ccc(-c2noc(CCC(=O)NC(C)(C)C)n2)cc1 | 57.4% |
| CCOc1ccccc1NC(=O)CCc1nc(-c2ccc(C(C)(C)C)cc2)no1 | 117% |
| CNC(=O)CCc1nc(-c2ccc(C)cc2)no1 | 40.9% |
| CC(C)CNC(=O)CCc1nc(-c2ccc(C(C)(C)C)cc2)no1 | 63.8% |
| O=C(CCc1nc(-c2ccccc2)no1)NC1CC1 | 66% |
| CCNC(=O)CCc1nc(-c2cccc(OC)c2)no1 | 27.9% |
| CCC(C)NC(=O)CCc1nc(-c2ccccc2)no1 (stereo unspecified) | 63.6% |

| Compound | inhibition |
| --- | --- |
| CCCNC(=O)CCc1nc(-c2ccc(C(C)(C)C)cc2)no1 | 7.88% |
| CCOc1ccc(-c2noc(CCC(=O)NC)n2)cc1 | 112% |
| O=C(O)CCc1nc(-c2ccccc2)no1 | 25.2% |
| CCNC(=O)CCc1nc(-c2cccc(C)c2)no1 | -22.1% |
| C=CCNC(=O)CCc1nc(-c2ccc(C(C)(C)C)cc2)no1 | 56.7% |
| CCCCc1ccc(-c2noc(CCC(=O)NC3CC3)n2)cc1 | -40.8% |
| CC(C)(C)c1ccc(-c2noc(CCC(=O)O)n2)cc1 | 119% |
| CCN(CC)C(=O)CCc1nc(-c2ccc(C(C)(C)C)cc2)no1 | 44.3% and 43.4% |
| CNC(=O)CCc1nc(-c2ccc(F)cc2)no1 | -27.1% |
| CNC(=O)CCc1nc(-c2ccc(C(C)(C)C)cc2)no1 | 65.3% |
| CCNC(=O)CCc1nc(-c2ccccc2Cl)no1 | 26% |
| CNC(=O)CCc1nc(-c2ccc(Cl)cc2)no1 | 13.4% |
| CC(C)(C)c1ccc(-c2noc(CCC(=O)N3CCCCC3)n2)cc1 | 103% |
| CNC(=O)CCc1nc(-c2ccc(OC)cc2)no1 | 36.2% |
| CNC(=O)CCc1nc(-c2ccc(C(C)C)cc2)no1 | 24% |
